Laboratory results published in ChEMBL document CHEMBL1123463, “Two stereoisomeric imidazoline derivatives: synthesis and optical and alpha 2-adrenoceptor activities” (J Med Chem, 1986).

What was measured:
Rattus norvegicus [1] = assay: Maximal decrease of heart rate calculated as bradycardiac activity after intravenous injection of 1 ug/kg in rats; format: functional
Method in brief: (§1)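 Anesthetized male normotensive Wistar rats (200-350 g; ip sodium pentobarbitone 75.0 mg/kg), cannulated trachea, kept at ca. 37 °C rectal. Pulse rate recorded continuously; following ~20 min stabilization each rat received one iv dose in saline (1 mL/kg, expressed as hydrochloride). Maximal fall in heart rate measured.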

Rattus norvegicus [2] = assay: Maximal decrease of heart rate calculated as bradycardiac activity after intravenous injection of 3.16 ug/kg in rats; format: functional; method in brief: as §1
Rattus norvegicus [3] = assay: Maximal decrease of heart rate calculated as bradycardiac activity after intravenous injection of 10 ug/kg in rats; format: functional; method in brief: as §1
Rattus norvegicus [4] = assay: Maximal decrease of arterial blood pressure (MAP) after intravenous injection of compound at a dose of 10 ug/kg in rats; format: functional
Method in brief: (§2)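 Male normotensive Wistar rats (200-350 g) anesthetized with ip sodium pentobarbitone 75.0 mg/kg; trachea cannulated, spontaneous breathing, rectal temperature ca. 37 °C. Arterial pressure recorded continuously. After ~20 min stabilization, single iv injection in saline (1 mL/kg; doses as hydrochloride), one injection per animal. Read-out: maximal fall in mean arterial pressure.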

Rattus norvegicus [5] = assay: Maximal decrease of arterial blood pressure (MAP) after intravenous injection of compound at a dose of 1 ug/kg in rats; format: functional; method in brief: as §2
Rattus norvegicus [6] = assay: Maximal decrease of arterial blood pressure (MAP) after intravenous injection of compound at a dose of 3.16 ug/kg in rats; format: functional; method in brief: as §2
Rattus norvegicus [7] = assay: Maximal decrease of arterial blood pressure(MAP) after intravenous injection of compound at a dose of 5.61ug/kg in rats; format: functional; method in brief: as §2
[8] = biological target: T1, Adrenergic receptor alpha-2 (Rattus norvegicus, UniProt P22086+P19328+P22909); assay: Compound was tested for its ability to inhibit specific binding of [3H]clonidine to alpha-2-adrenoceptor in rat brain; format: tissue-based
T1 sequence (P22086 whole entry): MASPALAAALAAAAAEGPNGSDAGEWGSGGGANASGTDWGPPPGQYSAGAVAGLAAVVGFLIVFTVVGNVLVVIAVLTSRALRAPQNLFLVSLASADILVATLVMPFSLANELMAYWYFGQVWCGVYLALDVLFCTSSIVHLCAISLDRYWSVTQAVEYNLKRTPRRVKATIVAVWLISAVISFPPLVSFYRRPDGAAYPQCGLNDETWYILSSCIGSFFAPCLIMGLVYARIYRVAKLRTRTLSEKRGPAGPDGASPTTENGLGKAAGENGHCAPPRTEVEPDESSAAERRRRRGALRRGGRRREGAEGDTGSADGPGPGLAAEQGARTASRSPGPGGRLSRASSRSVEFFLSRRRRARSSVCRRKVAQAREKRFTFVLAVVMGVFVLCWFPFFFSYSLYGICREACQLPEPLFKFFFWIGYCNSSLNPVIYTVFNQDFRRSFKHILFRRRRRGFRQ
T1 sequence (P19328 whole entry): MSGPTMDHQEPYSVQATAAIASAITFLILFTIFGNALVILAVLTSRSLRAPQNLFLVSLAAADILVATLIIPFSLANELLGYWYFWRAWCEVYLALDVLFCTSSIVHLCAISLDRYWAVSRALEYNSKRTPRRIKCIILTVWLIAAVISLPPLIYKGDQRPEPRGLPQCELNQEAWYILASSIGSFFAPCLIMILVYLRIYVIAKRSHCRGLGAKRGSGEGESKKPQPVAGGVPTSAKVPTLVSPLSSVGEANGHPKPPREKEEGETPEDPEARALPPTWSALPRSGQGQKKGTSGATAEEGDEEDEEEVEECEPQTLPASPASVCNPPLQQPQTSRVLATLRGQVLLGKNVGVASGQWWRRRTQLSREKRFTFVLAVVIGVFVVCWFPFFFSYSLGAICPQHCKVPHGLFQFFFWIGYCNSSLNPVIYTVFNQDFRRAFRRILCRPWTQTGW
T1 sequence (P22909 whole entry): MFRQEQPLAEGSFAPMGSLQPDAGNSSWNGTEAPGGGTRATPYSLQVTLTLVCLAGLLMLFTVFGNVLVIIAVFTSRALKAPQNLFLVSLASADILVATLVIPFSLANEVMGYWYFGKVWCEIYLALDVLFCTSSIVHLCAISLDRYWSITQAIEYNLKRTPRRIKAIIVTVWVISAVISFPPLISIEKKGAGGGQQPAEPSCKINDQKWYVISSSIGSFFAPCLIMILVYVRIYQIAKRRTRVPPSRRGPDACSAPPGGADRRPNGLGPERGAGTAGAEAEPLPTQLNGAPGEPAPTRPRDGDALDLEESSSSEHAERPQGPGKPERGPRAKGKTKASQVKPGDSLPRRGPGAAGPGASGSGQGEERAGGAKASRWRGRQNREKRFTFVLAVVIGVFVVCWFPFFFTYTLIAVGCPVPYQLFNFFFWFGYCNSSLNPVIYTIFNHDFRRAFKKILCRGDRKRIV

Rattus norvegicus [9] = assay: Maximal decrease of heart rate calculated as bradycardiac activity after intravenous injection of 5.61ug/kg in rats; format: functional; method in brief: as §1
[10] = biological target: T1, Adrenergic receptor alpha-2; assay: Compound was tested for its ability to inhibit specific binding of [3H]clonidine to alpha-2 adrenergic receptor in rat brain; format: tissue-based
Rattus norvegicus [11] = assay: Maximal decrease of heart rate calculated as bradycardiac activity after intravenous injection of 0.561 ug/kg in rats; format: functional; method in brief: as §1
Rattus norvegicus [12] = assay: Maximal decrease of arterial blood pressure (MAP)after intravenous injection of compound at a dose of 0.561 ug/kg in rats; format: functional; method in brief: as §2

Row | Structure (SMILES) | Heart rate (Rattus norvegicus [1]) | Heart rate (Rattus norvegicus [2]) | Heart rate (Rattus norvegicus [3]) | MAP (Rattus norvegicus [4]) [mmHg] | MAP (Rattus norvegicus [5]) [mmHg] | MAP (Rattus norvegicus [6]) [mmHg] | MAP (Rattus norvegicus [7]) [mmHg] | IC50 [8] [nM] | Heart rate (Rattus norvegicus [9]) | IC50 [10] [nM] | Heart rate (Rattus norvegicus [11]) | MAP (Rattus norvegicus [12]) [mmHg]
1 | CC(Oc1c(Cl)cccc1Cl)C1=NCCN1.Cl (stereo in doubt) [LOFEXIDINE HYDROCHLORIDE] | -46 | -97 | -134 | -53 | -13.8 | -29.8 | -41.6 | 3.6 | -96 | – | – | –
2 | CC(Oc1c(Cl)cccc1Cl)C1=NCCN1.Cl (single isomer, unassigned; (+)) [LOFEXIDINE HYDROCHLORIDE] | -7 | -36 | -61 | -10.6 | -7.4 | -11.7 | – | 43 | – | – | – | –
3 | CC(Oc1c(Cl)cccc1Cl)C1=NCCN1.Cl (racemic) [LOFEXIDINE HYDROCHLORIDE] | -83 | -137 | -138 | -54.2 | -26.8 | -37.6 | -48.8 | – | -132 | 7.25 | -52 | -22.6
